Columns and labels:
[1] = test system: Serine/threonine-protein kinase B-raf (Homo sapiens), P15056 [V600E]; experiment: Inhibition of BRAF V600E mutant in human A375 cells assessed as decrease in MEK1/2 phosphorylation after 30 mins by Western blot analysis; assay type: cell-based
Method in brief: (§1)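 A375 cells treated with compound at 0, 0.05, 0.1 and 0.5 µM, then PBS-rinsed and lysed in RIPA with protease inhibitors on ice for 30 min. Lysate was cleared at 12,000 g, 4 °C, and protein assayed by BCA. Samples run on SDS-PAGE and transferred to PVDF. Membranes were milk-blocked, probed with primary antibody (1:500) overnight at 4 °C, then secondary antibody (1:5000) for 1 h at room temperature.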

[2] = test system: A-375; experiment: Induction of apoptosis in human A375 cells assessed as early apoptotic cells at 20 uM after 24 hrs by Annexin V-FITC/PI staining based flow cytometry (reference value: 5.45%); assay type: functional
[3] = test system: A-375; experiment: Cell cycle arrest in human A375 cells assessed as accumulation at S phase at 2.5 uM after 24 hrs by propidium iodide staining based flow cytometry (reference value: 21.3%); assay type: functional
[4] = test system: A-375; experiment: Cell cycle arrest in human A375 cells assessed as accumulation at G2/M phase at 5 uM after 24 hrs by propidium iodide staining based flow cytometry (reference value: 5.1%); assay type: functional
[5] = test system: A-375; experiment: Induction of apoptosis in human A375 cells assessed as late apoptotic cells at 2 uM after 24 hrs by Annexin V-FITC/PI staining based flow cytometry (reference value: 3.61%); assay type: functional
Method in brief: (§2)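 Apoptosis time course. A375 cells in 24-well plates (about 10⁵/well) at 2 µM for 0, 24, 48 and 72 h. Harvested by trypsin, washed in PBS, stained 15 min at room temperature in the dark with Annexin V-FITC/PI, analysed by flow cytometry.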

[6] = test system: HCT-116; experiment: Antiproliferative activity against human HCT116 cells after 48 hrs by MTT assay; assay type: functional; settings: HCT-116, 48 h
Method in brief: (§3)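 MTT reduction assay. Cell lines grown to log phase in DMEM with 10% FBS (A375 in DMEM with sodium pyruvate added), seeded at 10⁴ cells/well in 96-well plates. Three replicate wells per concentration, each assay run three times, GI50 averaged.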

[7] = test system: A-375; experiment: Induction of apoptosis in human A375 cells assessed as late apoptotic cells at 20 uM after 24 hrs by Annexin V-FITC/PI staining based flow cytometry (reference value: 4.26%); assay type: functional
[8] = Cytotoxicity against HEK293T cells assessed as decrease in cell viability after 48 hrs by MTT assay; assay type: cell-based, HEK-293T; settings: human; method in brief: as §3
[9] = test system: A-375; experiment: Induction of apoptosis in human A375 cells assessed as viable cells at 2 uM after 48 hrs by Annexin V-FITC/PI staining based flow cytometry (reference value: 89.4%); assay type: functional; settings: A-375, 48 h, read-out: Activity
[10] = test system: A-375; experiment: Induction of apoptosis in human A375 cells assessed as early apoptotic cells at 5 uM after 24 hrs by Annexin V-FITC/PI staining based flow cytometry (reference value: 5.45%); assay type: functional
[11] = test system: A-375; experiment: Induction of apoptosis in human A375 cells assessed as late apoptotic cells at 2.5 uM after 24 hrs by Annexin V-FITC/PI staining based flow cytometry (reference value: 4.26%); assay type: functional
[12] = test system: A-375; experiment: Cell cycle arrest in human A375 cells assessed as accumulation at G1 phase at 10 uM after 24 hrs by propidium iodide staining based flow cytometry (reference value: 73.6%); assay type: functional
[13] = test system: A-375; experiment: Cell cycle arrest in human A375 cells assessed as accumulation at S phase at 20 uM after 24 hrs by propidium iodide staining based flow cytometry (reference value: 21.3%); assay type: functional
[14] = test system: A-375; experiment: Cell cycle arrest in human A375 cells assessed as accumulation at G2/M phase at 2 uM after 24 hrs by propidium iodide staining based flow cytometry (reference value: 5.1%); assay type: functional
[15] = test system: A-375; experiment: Induction of apoptosis in human A375 cells assessed as late apoptotic cells at 2 uM after 72 hrs by Annexin V-FITC/PI staining based flow cytometry (reference value: 3.61%); assay type: functional; method in brief: as §2
[16] = test system: A-375; experiment: Induction of apoptosis in human A375 cells assessed as necrotic cells at 5 uM after 24 hrs by Annexin V-FITC/PI staining based flow cytometry (reference value: 1.61%); assay type: functional
[17] = test system: A-375; experiment: Cell cycle arrest in human A375 cells assessed as accumulation at G1 phase at 2 uM after 48 hrs by propidium iodide staining based flow cytometry (reference value: 73.6%); assay type: functional
[18] = test system: A-375; experiment: Cell cycle arrest in human A375 cells assessed as accumulation at G1 phase at 5 uM after 24 hrs by propidium iodide staining based flow cytometry (reference value: 73.6%); assay type: functional
[19] = test system: A-375; experiment: Cell cycle arrest in human A375 cells assessed as accumulation at S phase at 10 uM after 24 hrs by propidium iodide staining based flow cytometry (reference value: 21.3%); assay type: functional
[20] = test system: A-375; experiment: Induction of apoptosis in human A375 cells assessed as early apoptotic cells at 2 uM after 72 hrs by Annexin V-FITC/PI staining based flow cytometry (reference value: 5.42%); assay type: functional; method in brief: as §2
[21] = target: RAF proto-oncogene serine/threonine-protein kinase (Homo sapiens, UniProt P04049, Y340D/Y341D); experiment: Inhibition of recombinant human GST-tagged c-RAF (306 to 648 residues) Y340D/Y341D mutant expressed in baculovirus expression system using recombinant human full length N-terminal His-tagged MEK1 as substrate preincubated for 1 hr followed by substrate addition measured after 25 mins
[22] = test system: A-375; experiment: Cell cycle arrest in human A375 cells assessed as accumulation at G2/M phase at 10 uM after 24 hrs by propidium iodide staining based flow cytometry (reference value: 5.1%); assay type: functional
[23] = test system: A-375; experiment: Induction of apoptosis in human A375 cells assessed as necrotic cells at 20 uM after 24 hrs by Annexin V-FITC/PI staining based flow cytometry (reference value: 1.61%); assay type: functional
[24] = target: Serine/threonine-protein kinase B-raf (Mus musculus, UniProt P28028, V600E); experiment: Inhibition of mouse full length GST-tagged BRAF V600E mutant using recombinant human full length N-terminal His-tagged MEK1 as substrate preincubated for 1 hr followed by substrate addition measured after 25 mins
[25] = test system: Mus musculus; experiment: Toxicity in nude mouse xenografted with human A375 cells assessed as body weight loss at 5 to 10 mg/kg, ip administered every second day for 14 days and measured every 2 days; assay type: organism-based; settings: in vivo
Method in brief: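 Nude mice bearing subcutaneous right-flank A375 xenografts (3×10⁶ cells in cold PBS) were randomized into groups of 5 at about 100 mm³. Compounds were suspended in olive oil and given intraperitoneally every second day for 14 days. Body weight was recorded every two days.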

[26] = test system: A-375; experiment: Cell cycle arrest in human A375 cells assessed as accumulation at G1 phase at 2.5 uM after 24 hrs by propidium iodide staining based flow cytometry (reference value: 73.6%); assay type: functional
[27] = test system: A-375; experiment: Cell cycle arrest in human A375 cells assessed as accumulation at G2/M phase at 20 uM after 24 hrs by propidium iodide staining based flow cytometry (reference value: 5.1%); assay type: functional
[28] = test system: Serine/threonine-protein kinase B-raf (Homo sapiens), P15056 [V600E]; experiment: Inhibition of BRAF V600E mutant in human A375 cells assessed as decrease in ERK1/2 phosphorylation after 30 mins by Western blot analysis; assay type: cell-based; method in brief: as §1
[29] = test system: A-375; experiment: Cell cycle arrest in human A375 cells assessed as accumulation at S phase at 2 uM after 24 hrs by propidium iodide staining based flow cytometry (reference value: 21.3%); assay type: functional

Chain of Serine/threonine-protein kinase B-raf (Homo sapiens), P15056 [V600E] (P15056 whole entry V600E): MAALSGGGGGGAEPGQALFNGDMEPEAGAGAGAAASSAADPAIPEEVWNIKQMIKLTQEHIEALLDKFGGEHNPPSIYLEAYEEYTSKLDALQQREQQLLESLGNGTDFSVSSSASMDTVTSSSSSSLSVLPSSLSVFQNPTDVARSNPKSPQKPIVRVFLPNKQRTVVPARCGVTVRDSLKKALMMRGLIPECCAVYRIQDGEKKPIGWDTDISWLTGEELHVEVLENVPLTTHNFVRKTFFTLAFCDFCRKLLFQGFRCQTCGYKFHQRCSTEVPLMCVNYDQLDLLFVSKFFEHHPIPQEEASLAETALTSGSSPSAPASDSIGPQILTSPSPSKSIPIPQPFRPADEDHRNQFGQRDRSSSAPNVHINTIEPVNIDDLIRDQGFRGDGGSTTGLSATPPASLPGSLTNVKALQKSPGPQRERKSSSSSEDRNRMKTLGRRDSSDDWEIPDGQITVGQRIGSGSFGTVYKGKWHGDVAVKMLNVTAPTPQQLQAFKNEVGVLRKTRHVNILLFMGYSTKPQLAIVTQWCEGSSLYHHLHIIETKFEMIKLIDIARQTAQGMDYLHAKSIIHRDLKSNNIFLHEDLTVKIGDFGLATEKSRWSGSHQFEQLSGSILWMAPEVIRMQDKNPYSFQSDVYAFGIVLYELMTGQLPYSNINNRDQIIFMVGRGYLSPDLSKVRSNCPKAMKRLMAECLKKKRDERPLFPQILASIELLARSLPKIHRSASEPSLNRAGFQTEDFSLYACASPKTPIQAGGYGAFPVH
Chain of RAF proto-oncogene serine/threonine-protein kinase (P04049 whole entry Y340D/Y341D, the tested form may be a part): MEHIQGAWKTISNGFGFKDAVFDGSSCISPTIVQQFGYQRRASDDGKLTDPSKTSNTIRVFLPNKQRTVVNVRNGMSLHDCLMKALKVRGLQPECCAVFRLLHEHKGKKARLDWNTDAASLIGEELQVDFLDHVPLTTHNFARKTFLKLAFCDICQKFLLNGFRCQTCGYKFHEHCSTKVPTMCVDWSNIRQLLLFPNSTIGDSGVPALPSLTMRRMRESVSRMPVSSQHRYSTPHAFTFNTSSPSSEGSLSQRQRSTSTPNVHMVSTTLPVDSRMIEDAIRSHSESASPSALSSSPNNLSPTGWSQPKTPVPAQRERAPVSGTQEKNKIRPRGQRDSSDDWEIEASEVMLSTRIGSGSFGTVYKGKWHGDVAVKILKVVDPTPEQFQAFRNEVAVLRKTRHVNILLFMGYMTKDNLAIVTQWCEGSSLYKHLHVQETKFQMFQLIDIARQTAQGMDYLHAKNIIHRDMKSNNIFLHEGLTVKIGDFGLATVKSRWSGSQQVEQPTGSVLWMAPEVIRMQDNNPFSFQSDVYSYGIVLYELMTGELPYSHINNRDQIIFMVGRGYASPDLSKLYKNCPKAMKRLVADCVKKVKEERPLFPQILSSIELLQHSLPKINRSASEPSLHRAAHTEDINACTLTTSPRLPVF
Chain of Serine/threonine-protein kinase B-raf (P28028 whole entry, looked up, stated change not applied): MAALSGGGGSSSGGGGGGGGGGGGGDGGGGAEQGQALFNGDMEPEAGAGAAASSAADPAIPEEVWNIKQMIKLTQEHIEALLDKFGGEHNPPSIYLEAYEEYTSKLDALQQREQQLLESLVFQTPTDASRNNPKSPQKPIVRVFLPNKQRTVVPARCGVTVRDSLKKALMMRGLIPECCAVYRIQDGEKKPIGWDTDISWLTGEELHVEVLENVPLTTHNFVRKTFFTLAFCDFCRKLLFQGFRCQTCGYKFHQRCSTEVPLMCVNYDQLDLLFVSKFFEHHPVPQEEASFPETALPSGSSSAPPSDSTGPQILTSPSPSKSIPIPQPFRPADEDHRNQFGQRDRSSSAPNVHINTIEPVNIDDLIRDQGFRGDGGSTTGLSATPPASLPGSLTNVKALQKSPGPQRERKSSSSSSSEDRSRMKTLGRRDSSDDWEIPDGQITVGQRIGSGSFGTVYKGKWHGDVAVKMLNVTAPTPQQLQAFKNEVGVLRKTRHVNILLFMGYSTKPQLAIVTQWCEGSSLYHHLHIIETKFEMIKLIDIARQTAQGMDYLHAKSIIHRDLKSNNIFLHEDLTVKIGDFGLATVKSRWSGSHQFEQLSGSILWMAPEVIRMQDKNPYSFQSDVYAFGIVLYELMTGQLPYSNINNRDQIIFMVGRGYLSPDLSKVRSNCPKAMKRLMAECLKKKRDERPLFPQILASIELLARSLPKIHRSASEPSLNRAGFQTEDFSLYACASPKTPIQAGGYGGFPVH

COc1cccc(C2=NN(C(=S)Nc3ccccc3)C(c3ccc4c(c3)OCCO4)C2)c1 (centres undefined)
inhibition [1]: Dose-dependent effect | Activity [2]: 49.6% | Activity [3]: 19.5% | Activity [4]: 10.3% | Activity [5]: 6.76% | GI50 [6]: > 200 µM | Activity [7]: 11% | GI50 at 48 h [8]: > 200 µM | viability at 2 µM [9]: 74.5% | Activity [10]: 23.4% | Activity [11]: 5.43% | Activity [12]: 68.1% | Activity [13]: 16.9% | Activity [14]: 10.3% | Activity [15]: 6.49% | Activity [16]: 3.6% | Activity [17]: 58.8% | Activity [18]: 61.3% | Activity [19]: 13.8% | Activity [20]: 20.2% | IC50 [21]: > 200 µM | Activity [22]: 18.1% | Activity [23]: 3.25% | IC50 [24]: 60 nM | Activity [25]: Non-Toxic | Activity [26]: 72.3% | Activity [27]: 30.2% | inhibition [28]: Dose-dependent effect | Activity [29]: 17.3%

From ChEMBL document CHEMBL4270537, “Design and biological evaluation of novel triaryl pyrazoline derivatives with dioxane moiety for selective BRAFV600E inhibition” (Eur J Med Chem, 2018)
